Experiments:
Details in all cases: stereoisomer not certain
[1] = molecular target: T1, OR10H4 (Homo sapiens) (UniProt Q8NGA5)
T1 sequence (whole entry): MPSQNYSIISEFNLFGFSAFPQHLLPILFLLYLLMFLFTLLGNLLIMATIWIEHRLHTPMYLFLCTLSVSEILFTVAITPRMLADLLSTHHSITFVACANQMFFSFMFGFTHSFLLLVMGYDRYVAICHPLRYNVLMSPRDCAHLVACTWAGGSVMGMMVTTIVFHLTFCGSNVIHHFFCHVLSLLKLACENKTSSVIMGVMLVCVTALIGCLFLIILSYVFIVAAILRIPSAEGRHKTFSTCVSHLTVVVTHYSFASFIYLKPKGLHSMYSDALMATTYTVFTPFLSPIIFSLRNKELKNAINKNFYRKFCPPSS
In short: (§1)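 Transient luciferase assays in mammalian cell lines were common, though methods varied by source. The values come from published papers and their supplementary material, with extra details from the original authors when needed. Responsive refers to a measured signal the original authors judged statistically different from baseline, and non-responsive (inactive) to the remainder.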

[2] = molecular target: T2, OR10H5 (Homo sapiens) (UniProt Q8NGA6)
T2 sequence (whole entry): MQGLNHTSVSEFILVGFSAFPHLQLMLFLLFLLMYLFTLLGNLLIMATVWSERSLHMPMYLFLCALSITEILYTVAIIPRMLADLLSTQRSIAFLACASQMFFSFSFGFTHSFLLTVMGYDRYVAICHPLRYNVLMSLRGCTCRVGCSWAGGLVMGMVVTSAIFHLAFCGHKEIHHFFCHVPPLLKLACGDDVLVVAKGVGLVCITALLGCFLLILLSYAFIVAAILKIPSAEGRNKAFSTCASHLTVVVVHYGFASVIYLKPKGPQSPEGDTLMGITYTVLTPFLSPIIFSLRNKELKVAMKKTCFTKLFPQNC
In short: as §1

[3] = molecular target: T3, OR10J1 (Homo sapiens) (UniProt P30954)
T3 sequence (whole entry): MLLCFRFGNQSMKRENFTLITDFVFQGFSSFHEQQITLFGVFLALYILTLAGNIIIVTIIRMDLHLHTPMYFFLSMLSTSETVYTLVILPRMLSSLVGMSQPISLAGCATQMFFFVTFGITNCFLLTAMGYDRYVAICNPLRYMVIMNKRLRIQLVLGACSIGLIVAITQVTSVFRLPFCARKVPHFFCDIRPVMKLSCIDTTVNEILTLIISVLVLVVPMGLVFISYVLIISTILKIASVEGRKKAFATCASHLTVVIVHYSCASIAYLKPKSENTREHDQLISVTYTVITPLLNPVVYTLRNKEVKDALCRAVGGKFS
In short: as §1

[4] = molecular target: T4, OR10J3 (Homo sapiens) (UniProt Q5JRS4)
T4 sequence (whole entry): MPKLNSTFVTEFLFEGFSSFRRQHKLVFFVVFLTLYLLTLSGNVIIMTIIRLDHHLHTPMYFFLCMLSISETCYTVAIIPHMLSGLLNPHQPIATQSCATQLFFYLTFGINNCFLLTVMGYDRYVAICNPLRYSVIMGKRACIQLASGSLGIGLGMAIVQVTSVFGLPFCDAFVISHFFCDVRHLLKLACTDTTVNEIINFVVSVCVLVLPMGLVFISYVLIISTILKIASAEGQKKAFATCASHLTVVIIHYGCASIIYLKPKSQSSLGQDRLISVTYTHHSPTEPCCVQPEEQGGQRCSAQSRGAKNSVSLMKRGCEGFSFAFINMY
In short: as §1

[5] = molecular target: T5, OR10J5 (Homo sapiens) (UniProt Q8NHC4)
T5 sequence (whole entry): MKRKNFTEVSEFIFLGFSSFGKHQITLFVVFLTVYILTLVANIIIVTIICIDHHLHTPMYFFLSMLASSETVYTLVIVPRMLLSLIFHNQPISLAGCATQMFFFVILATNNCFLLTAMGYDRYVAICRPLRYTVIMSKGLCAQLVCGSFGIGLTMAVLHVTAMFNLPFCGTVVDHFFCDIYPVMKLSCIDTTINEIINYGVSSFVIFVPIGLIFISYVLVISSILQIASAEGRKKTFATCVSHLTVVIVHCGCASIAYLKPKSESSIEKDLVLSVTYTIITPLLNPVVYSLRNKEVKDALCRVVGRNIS
In short: as §1

[6] = molecular target: T6, OR10K1 (Homo sapiens) (UniProt Q8NGX5)
T6 sequence (whole entry): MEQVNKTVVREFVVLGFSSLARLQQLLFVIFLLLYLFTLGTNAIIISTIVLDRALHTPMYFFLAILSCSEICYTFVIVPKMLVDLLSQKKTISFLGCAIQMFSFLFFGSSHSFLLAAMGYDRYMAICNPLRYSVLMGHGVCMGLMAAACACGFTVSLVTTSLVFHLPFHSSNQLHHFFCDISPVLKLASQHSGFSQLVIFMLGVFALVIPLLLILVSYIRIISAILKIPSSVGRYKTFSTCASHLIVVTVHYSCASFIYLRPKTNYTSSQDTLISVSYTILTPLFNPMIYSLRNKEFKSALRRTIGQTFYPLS
In short: as §1

[7] = molecular target: T7, OR10P1 (Homo sapiens) (UniProt Q8NGE3)
T7 sequence (whole entry): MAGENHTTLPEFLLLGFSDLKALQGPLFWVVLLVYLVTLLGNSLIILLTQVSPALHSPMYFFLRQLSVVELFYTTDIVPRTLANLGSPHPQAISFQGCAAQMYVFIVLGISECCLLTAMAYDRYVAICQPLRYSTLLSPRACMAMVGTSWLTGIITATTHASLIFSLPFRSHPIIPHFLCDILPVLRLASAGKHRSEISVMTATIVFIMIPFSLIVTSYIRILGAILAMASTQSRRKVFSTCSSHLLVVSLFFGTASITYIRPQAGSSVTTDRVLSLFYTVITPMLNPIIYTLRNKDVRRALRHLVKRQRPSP
In short: as §1

[8] = molecular target: T8, OR10Q1 (Homo sapiens) (UniProt Q8NGQ4)
T8 sequence (whole entry): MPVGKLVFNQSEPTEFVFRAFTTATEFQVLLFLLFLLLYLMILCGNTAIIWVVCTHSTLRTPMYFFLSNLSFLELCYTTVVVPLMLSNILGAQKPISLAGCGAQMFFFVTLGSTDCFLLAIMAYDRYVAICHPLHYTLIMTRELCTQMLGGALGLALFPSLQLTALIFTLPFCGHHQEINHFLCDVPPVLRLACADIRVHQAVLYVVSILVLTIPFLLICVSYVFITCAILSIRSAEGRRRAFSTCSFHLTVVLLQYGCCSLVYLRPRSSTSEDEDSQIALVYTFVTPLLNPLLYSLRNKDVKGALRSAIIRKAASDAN
In short: as §1

[9] = molecular target: T9, OR10R2 (Homo sapiens) (UniProt Q8NGX6)
T9 sequence (whole entry): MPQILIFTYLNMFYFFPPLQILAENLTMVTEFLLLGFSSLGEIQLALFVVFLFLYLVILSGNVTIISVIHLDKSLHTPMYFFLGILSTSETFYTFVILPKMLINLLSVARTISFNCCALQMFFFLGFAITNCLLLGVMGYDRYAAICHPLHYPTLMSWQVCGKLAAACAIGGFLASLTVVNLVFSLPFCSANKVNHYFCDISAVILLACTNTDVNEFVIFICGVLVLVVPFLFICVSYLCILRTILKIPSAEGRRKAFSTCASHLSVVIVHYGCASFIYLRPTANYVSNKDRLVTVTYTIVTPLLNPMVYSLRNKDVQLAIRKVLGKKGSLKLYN
In short: as §1

[10] = molecular target: T10, OR10S1 (Homo sapiens) (UniProt Q8NGN2)
T10 sequence (whole entry): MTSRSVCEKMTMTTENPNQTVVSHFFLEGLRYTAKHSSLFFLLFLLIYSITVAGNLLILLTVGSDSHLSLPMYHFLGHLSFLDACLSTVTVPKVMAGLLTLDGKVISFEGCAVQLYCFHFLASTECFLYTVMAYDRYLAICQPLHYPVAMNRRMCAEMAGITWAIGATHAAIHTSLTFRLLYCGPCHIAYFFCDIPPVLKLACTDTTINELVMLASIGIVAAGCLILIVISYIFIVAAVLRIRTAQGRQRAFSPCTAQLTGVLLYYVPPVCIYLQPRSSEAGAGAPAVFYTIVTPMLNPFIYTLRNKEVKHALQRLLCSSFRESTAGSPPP
In short: as §1

[11] = molecular target: T11, OR10T2 (Homo sapiens) (UniProt Q8NGX3)
T11 sequence (whole entry): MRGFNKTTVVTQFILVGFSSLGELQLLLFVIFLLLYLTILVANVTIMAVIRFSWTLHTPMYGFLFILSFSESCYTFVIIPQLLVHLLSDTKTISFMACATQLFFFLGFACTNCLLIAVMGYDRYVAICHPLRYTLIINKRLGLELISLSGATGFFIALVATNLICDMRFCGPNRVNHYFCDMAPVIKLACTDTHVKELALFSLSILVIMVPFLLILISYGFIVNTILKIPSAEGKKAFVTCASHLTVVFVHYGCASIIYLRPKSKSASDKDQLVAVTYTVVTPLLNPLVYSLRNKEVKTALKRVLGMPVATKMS
In short: as §1

[12] = molecular target: T12, OR10V1 (Homo sapiens) (UniProt Q8NGI7)
T12 sequence (whole entry): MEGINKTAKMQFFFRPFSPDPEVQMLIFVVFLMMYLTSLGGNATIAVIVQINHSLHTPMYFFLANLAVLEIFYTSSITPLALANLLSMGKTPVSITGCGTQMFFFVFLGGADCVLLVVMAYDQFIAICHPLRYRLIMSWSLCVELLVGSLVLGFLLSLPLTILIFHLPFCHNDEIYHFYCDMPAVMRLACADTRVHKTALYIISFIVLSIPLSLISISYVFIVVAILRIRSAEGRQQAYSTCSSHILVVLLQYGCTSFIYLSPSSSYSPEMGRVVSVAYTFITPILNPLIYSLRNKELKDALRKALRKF
In short: as §1

[13] = molecular target: T13, OR10W1 (Homo sapiens) (UniProt Q8NGF6)
T13 sequence (whole entry): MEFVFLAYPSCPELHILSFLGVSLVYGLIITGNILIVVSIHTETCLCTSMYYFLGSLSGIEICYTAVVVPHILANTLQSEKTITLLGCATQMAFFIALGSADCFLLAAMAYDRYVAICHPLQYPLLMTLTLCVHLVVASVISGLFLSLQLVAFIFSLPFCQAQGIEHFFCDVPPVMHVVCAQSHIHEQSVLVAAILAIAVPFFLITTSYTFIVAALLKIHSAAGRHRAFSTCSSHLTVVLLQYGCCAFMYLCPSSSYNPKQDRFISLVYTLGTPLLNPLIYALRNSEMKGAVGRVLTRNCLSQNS
In short: as §1

[14] = molecular target: T14, OR10X1 (Homo sapiens) (UniProt Q8NGY0)
T14 sequence (whole entry): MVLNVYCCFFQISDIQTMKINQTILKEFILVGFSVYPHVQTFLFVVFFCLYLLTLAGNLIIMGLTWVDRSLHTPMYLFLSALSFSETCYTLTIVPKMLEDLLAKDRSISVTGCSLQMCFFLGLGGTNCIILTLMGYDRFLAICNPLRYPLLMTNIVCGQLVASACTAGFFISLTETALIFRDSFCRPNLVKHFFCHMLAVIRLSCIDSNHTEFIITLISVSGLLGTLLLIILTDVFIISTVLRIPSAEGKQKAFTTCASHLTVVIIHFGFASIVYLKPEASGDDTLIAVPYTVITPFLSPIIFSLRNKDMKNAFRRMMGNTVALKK
In short: as §1

[15] = molecular target: T15, OR10Z1 (Homo sapiens) (UniProt Q8NGY1)
T15 sequence (whole entry): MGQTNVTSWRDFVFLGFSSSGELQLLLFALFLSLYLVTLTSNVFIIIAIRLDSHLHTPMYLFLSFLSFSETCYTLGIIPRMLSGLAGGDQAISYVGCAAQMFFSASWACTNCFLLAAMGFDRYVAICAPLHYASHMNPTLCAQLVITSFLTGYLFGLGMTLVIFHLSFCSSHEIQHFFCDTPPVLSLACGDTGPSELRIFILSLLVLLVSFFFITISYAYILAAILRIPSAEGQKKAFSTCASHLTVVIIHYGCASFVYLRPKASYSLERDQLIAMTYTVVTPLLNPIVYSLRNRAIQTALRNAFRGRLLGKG
In short: as §1

[16] = molecular target: T16, OR11A1 (Homo sapiens) (UniProt Q9GZK7)
T16 sequence (whole entry): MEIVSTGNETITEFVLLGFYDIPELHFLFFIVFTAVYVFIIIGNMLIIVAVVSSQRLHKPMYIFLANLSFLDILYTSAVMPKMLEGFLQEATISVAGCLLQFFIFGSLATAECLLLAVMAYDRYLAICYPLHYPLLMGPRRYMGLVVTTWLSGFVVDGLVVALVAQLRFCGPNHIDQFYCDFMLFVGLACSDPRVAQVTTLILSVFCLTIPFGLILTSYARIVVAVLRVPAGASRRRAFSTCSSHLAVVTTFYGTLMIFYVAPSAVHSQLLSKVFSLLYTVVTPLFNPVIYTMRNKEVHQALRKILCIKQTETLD
In short: as §1

[17] = molecular target: T17, OR11G2 (Homo sapiens) (UniProt Q8NGC1)
T17 sequence (whole entry): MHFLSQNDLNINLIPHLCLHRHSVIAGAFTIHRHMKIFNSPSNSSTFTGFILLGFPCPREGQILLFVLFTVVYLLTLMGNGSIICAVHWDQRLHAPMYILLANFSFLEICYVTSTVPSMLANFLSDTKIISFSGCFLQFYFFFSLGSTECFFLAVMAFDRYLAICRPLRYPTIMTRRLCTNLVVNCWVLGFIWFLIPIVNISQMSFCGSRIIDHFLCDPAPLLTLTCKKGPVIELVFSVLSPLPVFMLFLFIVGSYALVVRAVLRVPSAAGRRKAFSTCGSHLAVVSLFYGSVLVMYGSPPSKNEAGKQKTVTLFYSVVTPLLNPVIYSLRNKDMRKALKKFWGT
In short: as §1

[18] = molecular target: T18, OR11H1 (Homo sapiens) (UniProt Q8NG94)
T18 sequence (whole entry): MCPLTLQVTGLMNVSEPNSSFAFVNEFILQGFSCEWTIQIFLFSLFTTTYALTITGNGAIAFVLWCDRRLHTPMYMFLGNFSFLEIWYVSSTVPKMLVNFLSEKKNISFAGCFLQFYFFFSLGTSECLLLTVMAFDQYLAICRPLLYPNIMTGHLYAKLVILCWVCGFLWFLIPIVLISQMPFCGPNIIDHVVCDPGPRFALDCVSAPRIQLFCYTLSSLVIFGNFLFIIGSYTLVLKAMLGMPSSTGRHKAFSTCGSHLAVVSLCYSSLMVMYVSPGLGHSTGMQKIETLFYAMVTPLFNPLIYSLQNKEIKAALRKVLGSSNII
In short: as §1

Measured: odorant receptor agonist call;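 also: active if original authors judged signal statistically different from baseline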

CCCCCCC=CCCC=O
inactive: all assays above

Reference: the M2OR odorant receptor database
